{"source": "paper PMC6944740", "about": "(Alzheimer's & Dementia : Translational Research & Clinical …, 2019)", "key": {"[1]": {"assay": "Isothermal titration calorimetry of FeCl3 with 5-YHEDA", "details": "ITC, 200 μM 5-YHEDA, 1000 μM FeCl3, one-site binding model"}, "SN mice [2]": {"tested_on": "SN mice", "type": "in vivo, Kunming mouse", "details": "200 μL of 20 μM intracardiac weekly, versus untreated SN mice"}, "[3]": {"assay": "5-YHEDA immunohistochemical staining of brain slices after cardiac injection", "type": "in vivo, mouse", "details": "mice, intracardiac injection", "outline": "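Fixed brain slices were blocked in 0.1% BSA/PBS (w/v) for 1 h, then given anti-peptide mouse serum at 4°C overnight. The serum was raised in normal mice injected weekly with peptide plus incomplete Freund adjuvant (s.c. or i.p.) for 2 months. After washing, slices took HRP goat anti-mouse IgG for 2 h, then DAB development.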"}, "[4]": {"assay": "Solubility of the oligomer", "type": "physicochemical", "details": "dissolved in distilled water at 1 mg/mL"}, "SH-sy5y cells": {"tested_on": "SH-sy5y cells", "assay": "SH-sy5y cells in iron-rich medium: hydroxyl radical, iron and cell survival", "type": "cell-based, human", "details": "1.5 μM peptide; SEM and flow cytometry"}, "SN mice [5]": {"tested_on": "SN mice", "assay": "TUNEL assay of neuronal necrosis in brain", "type": "in vivo, Kunming mouse", "details": "intracardiac weekly, versus untreated SN mice", "outline": "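Senescent 25-month-old Kunming mice were picked by water maze, TUNEL and blood assays and given 200 μL of 20 μM peptide intracardially each time. Frozen brain sections sat 1 h in Na-HEPES, then 10 mM H2O2 and […]. After PBS wash and 0.1% Triton X-100, TUNEL mix ran 1 h at 37°C in the dark; some sections were DAB-stained. Bright/brown spots were scored necrotic.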"}}, "data": [{"substance": "YHEDAYHEDAYHEDAYHEDAYHEDA [5-YHEDA]", "values": [{"measurement": "Gibbs energy lost after FeCl3 titration (ΔG)", "setting": "[1]", "result": 8973, "unit": "kcal/mol"}, {"measurement": "iron and radical levels in the brain (Fig. 5I)", "setting": "SN mice [2]", "result": "nearly the same as those in the untreated SN mice"}, {"measurement": "entry into brain (anti-5-YHEDA immunohistochemical staining of brain slices)", "setting": "[3]", "result": "no staining was observed"}, {"measurement": "solubility", "setting": "[4]", "result": "soluble"}, {"measurement": "survival of SH-sy5y cells in iron-rich medium", "setting": "SH-sy5y cells", "result": "many of the SH-sy5y cells cultured in iron-rich medium survived"}, {"measurement": "neuronal necrosis in the SN brain (TUNEL)", "setting": "SN mice [5]", "result": "did not prevent neuronal damage"}]}]}
